Hits are enriched below; roughly 1.8% of the tested compounds scored in any of these assays.
Scp-1 inhibitor: Scp-1 phosphatase inhibitors, primary screen, biochemical, colorimetric, uHTS; Carboxy-terminal domain RNA polymerase II polypeptide A small phosphatase 1 (Homo …; Recombinant Scp1, phosphopeptide, malachite green phosphate absorbance; inhibition, % at 20 µM; 340,000 compounds, 0.88% hits; AID 493091, 2011;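 active = inhibition above about 50% at 20 µM, limit read from the data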;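 also: plate controls were DMSO wells with enzyme for no effect and wells lacking enzyme for full effect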
Target sequence (Q9GZU7 76-261 limits assumed): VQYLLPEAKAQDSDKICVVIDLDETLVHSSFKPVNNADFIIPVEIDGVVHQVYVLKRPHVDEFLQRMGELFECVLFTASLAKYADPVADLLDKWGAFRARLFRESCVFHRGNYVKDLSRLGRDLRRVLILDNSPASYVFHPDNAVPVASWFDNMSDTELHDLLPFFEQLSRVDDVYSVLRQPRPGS
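Test system: SCP-1 phosphatase catalytic domain, residues 76-261; measured by: colorimetric phosphate reagent with accelerator and stabiliser, absorbance at 630 nm; timing: enzyme reaction 45 min at room temperature, colour 5 min, stabilisation 30 min; also added: Phosphorylated 17-residue peptide substrate; compound dosing: one concentration, 20 µM, with 1.0% DMSO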
SUMO1 PPI mod: modulators of SUMO1 protein-protein interactions, primary screen, biochemical, uHTS | Small ubiquitin-related modifier 1 (Homo sapiens), P63165 | SUMO1 binding to a labelled peptide, TR-FRET, 1 h | inhibition, % at 20 µM | 360,000 compounds, 0.33% hits | AID 602429, 2012; in the data active = inhibition above about 37%
Target sequence (P63165 whole entry, looked up): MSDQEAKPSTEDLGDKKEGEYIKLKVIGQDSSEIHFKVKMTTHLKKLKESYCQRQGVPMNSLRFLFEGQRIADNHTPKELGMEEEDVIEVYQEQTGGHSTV
LMPTP block: LMPTP phosphatase inhibitors, primary screen, biochemical, fluorescence intensity, uHTS; Low molecular weight phosphotyrosine protein phosphatase (Homo sapiens), P24666; recombinant LMPTP-A, OMFP fluorogenic substrate; inhibition, % at 20 µM; 360,000 compounds, 0.22% hits; AID 651560, 2012;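 active = compounds that cut the enzyme signal by at least half of the control window in the single-dose screen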;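 also: plate controls were DMSO wells with enzyme plus substrate for no effect and substrate without enzyme for full effect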
Target sequence (P24666 whole entry, looked up): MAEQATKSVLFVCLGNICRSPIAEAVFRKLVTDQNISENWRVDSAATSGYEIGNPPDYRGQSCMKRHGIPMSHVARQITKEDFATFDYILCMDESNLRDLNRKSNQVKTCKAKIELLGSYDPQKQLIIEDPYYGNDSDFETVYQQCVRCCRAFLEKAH
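material = LMPTP-A | quantity = 0.625 nM enzyme | reagent = OMFP substrate, 400 µM final | buffer or medium = Bis-Tris pH 6.0, DTT, detergent | detection = endpoint fluorescence intensity from OMFP dephosphorylation | dosing = single 20 µM dose | read-out basis = % inhibition relative to no-enzyme and uninhibited control wells | control set = no-enzyme and uninhibited controls | timing = 50 min at room temperature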
STEP inh: STEP phosphatase inhibitors, primary screen, biochemical, fluorescence intensity, uHTS. recombinant STEP, OMFP fluorogenic substrate. inhibition, % at 20 µM. 360,000 compounds, 0.25% hits. AID 588621, 2011;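 active = inhibition at 20 µM, scaled per plate between control wells, above about 37%, limit read from the data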;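 also: 0% = DMSO with enzyme and substrate and 100% = substrate only without enzyme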
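Material: STEP (striatal-enriched tyrosine phosphatase) enzyme, cell-free | Medium: 50 mM Bis-Tris pH 6.0 with 2.5 mM DTT and 0.005% Tween 20 | Read-out: Percent inhibition scaled to no-enzyme and uninhibited-enzyme controls, plate-pattern corrected | Signal: Fluorescence read at 480 nm ex / 540 nm em | Times: 20 min reaction, room temperature, in the dark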
HKDC1 inh: HKDC1 hexokinase inhibitors, primary screen, biochemical, fluorescence, uHTS; Q2TB90; recombinant HKDC1, G6PDH/diaphorase resazurin coupled fluorescence; inhibition, % at 20 µM; 340,000 compounds, 0.16% hits; AID 493160, 2011;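 active = inhibition above about 35% when tested at 20 µM, limit read from the data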;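 also: plate controls were DMSO wells with enzyme for no effect and DMSO wells lacking enzyme for full effect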
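Assay system: in-house recombinant HK5 (HKDC1) enzyme. Input: HKDC1 at 5 µg/mL. Medium: Tris pH 8.0 buffer with MgCl2, Tween-20, BSA, BME. Dosing: single 20 µM dose. Schedule: 90 min reaction incubation at room temperature, dark. Signal: resazurin-to-resorufin fluorescence via G6PDH and diaphorase coupling, 525/613 nm. Controls: DMSO-enzyme wells negative, buffer-substituted wells positive.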
DNMT1 inh: human DNMT1 methyltransferase inhibitors, primary screen, biochemical, molecular beacon, fluorescence, HinP1I cleavage, uHTS; inhibition (reported as % activation of signal), % at 10 µM; 360,000 compounds, 0.83% hits; AID 588458, 2011; DNA (cytosine-5)-methyltransferase 1 (Homo sapiens), P26358; in the data active = inhibition above about 50%
Beacon interf DR: spectral interference with molecular beacon fluorescence, dose response, artefact control for DNMT1 inhibitor project, biochemical, fluorescent molecular beacon; spectral interference counter-screen; IC50, µM; AID 602382, 2012; 200 tested, under 10 active; shares compounds with DNMT1 inh; call rule not given here
DNMT1 confirm: DNMT1 methyltransferase inhibitor retest, confirmation, biochemical, molecular beacon, fluorescence, single concentration. shares compounds with DNMT1 inh. DNMT1 molecular beacon HinP1I cleavage. inhibition, % at 10 µM. 2,300 compounds, 8% hits;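 active = average inhibition of at least 30% in the single-concentration confirmation test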
Beacon interf: counter-screen for DNMT1 inhibitors: spectral interference | 2,300 compounds, 1% hits | DNMT1 molecular beacon spectral interference counterscreen, fluorescence 485/520 | shares compounds with DNMT1 inh | activation (fluorescence interference), % at 10 µM | AID 602387;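 active = activation of at least 30% at 10 µM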;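 also: DNMT1 catalytic domain with a HinP1I cleavage step and a FAM/dabcyl DNA beacon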
Active calls of the source: *; x = not tested or not shown.

SMILES	Scp-1 inhibitor	SUMO1 PPI mod	LMPTP block	STEP inh	HKDC1 inh	DNMT1 inh	DNMT1 confirm	Beacon interf	others
O=C(CSc1nnnn1-c1ccccc1)Nc1nsc(-c2ccc(Cl)cc2)n1	0.3	6.4	9.3	1.7	-2.7	71.3*	-0.5	-4.1
CC1(C)C(=O)Nc2ccccc2N1C(=O)COc1cccnc1[N+](=O)[O-]	16.4	-9.3	-0.8	1.7	-5.8	57.9*	4.8	1.6
O=C(Nc1nnc(C2CCCCC2)s1)C1CC(=O)N(c2ccccc2)C1 (centres undefined)	-2.3	1.0	-0.4	1.8	5.6	-0.5	x	x
O=C(O)c1ccc(-n2cccc2/C=C2/SC(=O)N(CC(=O)N3CCCC3)C2=O)cc1	75.6*	80.9*	18.3	92.7*	7.9	91.4*	81.2*	-4.5	Beacon interf DR=>99
Cc1ccc(OCC(=O)NNC(=O)CSc2ncnc3sc(C)c(C)c23)cc1	-0.7	-7.9	1.8	-0.6	8.0	53.9*	2.8	4.7
Cc1ccnc(NC(=O)CCC(=O)N(CC(=O)NCc2ccc(F)cc2)c2ccc(F)cc2)c1	-3.1	-2.6	-0.8	-3.3	3.4	73.0*	5.6	7.2
CCCCCCc1cc2cc(-c3nnc(-c4ccccc4OC)o3)c(=O)oc2cc1O	6.8	2.6	1.9	-3.5	5.4	100.3*	6.1	11.4
Cc1cc2nc(C(C)(C)C)c(CC3CCCCC3)n2c(C)c1Br	x	5.3	0.8	x	x	x	x	x
O=C(Cc1ccc(F)cc1)N/N=C/c1ccccn1	-4.0	0.0	-1.7	1.5	-6.3	65.7*	0.8	-0.9
NNC(=O)c1nc[nH]c1C(=O)Nc1ccccc1	-1.2	2.4	-2.6	0.4	3.7	65.9*	0.0	16.4
Cc1nnn(-c2nonc2N)c1C(=O)N/N=C/c1cccc2ccccc12	-6.9	-2.8	2.2	4.8	-7.8	59.7*	5.6	2.2
Cc1cc(C)n2nc(C(=O)N/N=C/c3c4ccccc4cc4ccccc34)nc2n1	-12.8	14.9	9.4	4.2	-1.5	92.0*	-0.9	1.2
CC(NC(=O)CN(c1ccc(Cl)cc1)S(C)(=O)=O)c1ccccc1 (centres undefined)	-9.5	0.8	-0.7	-2.5	-8.4	57.5*	6.7	5.0
CCCC(=O)c1ccc(OCc2cn(CC(=O)c3ccc(O)cc3)nn2)cc1	-5.0	0.4	-0.6	-0.9	25.0	52.2*	3.1	-1.3
O=C(Nc1ccc2c(c1)CCCN2C(=O)c1cccs1)c1c(F)cccc1Cl	-7.9	0.9	1.6	-1.0	0.7	-4.4	x	x
COc1ccc(CCNC(=O)C2CCCN(S(=O)(=O)c3ccccc3)C2)cc1 (centres undefined)	-1.8	-2.2	-0.5	0.5	7.7	82.5*	1.6	2.1
Cc1ccc(CNC(=O)c2nnn(CC(=O)Nc3cccc(C)c3C)c2N)cc1	-3.5	2.0	23.1	0.4	1.7	61.5*	12.1	-2.9
COc1cc(NC(=O)c2cccs2)c(C(=O)OCC(=O)NCc2ccco2)cc1OC	26.5	16.2	5.4	2.3	4.7	11.6	x	x
CCOC(=O)c1nn(-c2ccc(F)cc2)c(=O)cc1OCC(=O)Nc1ccc(OCC)cc1	-0.8	35.5	1.1	7.0	13.6	68.5*	79.7*	-1.4	Beacon interf DR=>99
CCOC(=O)[C@]12CCC=C1N(Cc1ccc(Cl)cc1Cl)C(=O)[C@H](CC(=O)NCc1ccccc1)C2	x	10.6	4.4	x	x	x	x	x
N#Cc1nc(-c2cccs2)oc1NCC1CCCO1 (centres undefined)	-2.5	1.0	-0.5	-1.1	15.6	67.1*	3.0	2.9
O=[N+]([O-])c1cc([N+](=O)[O-])c(Oc2cccnc2Br)cc1NN1CCCCC1	-7.1	-27.9	0.9	2.0	1.5	13.2	x	x
CC(=O)NN1C(=O)/C(=C\c2ccc(Br)o2)SC1=S	5.5	25.4	1.6	17.1	-0.1	81.3*	1.5	1.6
NS(=O)(=O)c1ccc(N=Nc2c(O)ccc3ccccc23)cc1	7.5	-11.0	3.9	0.4	5.0	-2.9	x	x
O=C(NCc1ccccc1)c1cc(C2COCCN2C(=O)c2ccc(Cl)cc2)on1 (centres undefined)	x	0.6	0.5	2.6	x	3.7	x	x
SMILES	Scp-1 inhibitor	SUMO1 PPI mod	LMPTP block	STEP inh	HKDC1 inh	DNMT1 inh	DNMT1 confirm	Beacon interf	others
O=Cc1cccc(OCc2cn(CC(=O)c3ccc(O)cc3)nn2)c1	x	3.8	-0.9	1.7	x	57.7*	4.5	-3.6
COc1ccc(N2CC(C(=O)Nc3ccc(N4CCOCC4)cc3)CC2=O)cc1 (centres undefined)	-2.9	0.6	-0.6	2.8	1.5	-2.4	x	x
O=S(=O)(Nc1ccc(NS(=O)(=O)c2ccccc2)c2ccccc12)c1ccccc1	x	-3.6	0.0	-3.6	x	-1.1	x	x
CCOc1cc(/C=C2\SC(N)=NC2=O)ccc1O	-2.8	-26.9	-5.1	1.6	5.1	2.5	x	x
COc1ccc(N2CCN(S(=O)(=O)c3ccc(-c4cnc(C5CC5)o4)cc3)CC2)cc1	14.2	3.0	3.4	7.6	-0.3	74.1*	4.2	4.2
O=C(CCN1C(=O)/C(=C\c2ccco2)SC1=S)Nc1ccc(C(=O)O)c(O)c1	79.7*	65.5*	23.3	42.8*	18.3	91.1*	15.6	0.4
Cc1ccc(S(=O)(=O)N2CC3C(=O)C[C@@H](c4ccccc4)N(S(=O)(=O)c4ccccc4Cl)C3CC2c2ccccc2)cc1 (some centres undefined)	x	-1.4	0.9	x	x	x	x	x
O=C1/C(=C\c2ccc(-c3ccccc3Cl)o2)SC(=S)N1CC1CCCO1 (centres undefined)	7.5	-19.9	5.2	-2.2	-0.8	2.1	x	x
CC1(C)C2CCC1(C)C(SC(=N)N)C2 (centres undefined)	-7.6	0.7	-1.7	-2.2	-8.3	2.0	x	x
C/C(=N\Nc1nncc2ccccc12)c1ccc(O)cc1	-0.8	-3.7	1.3	0.1	-1.6	-0.9	x	x
Cc1cccc(NC(=O)/C(=C\c2ccc([N+](=O)[O-])o2)NC(=O)c2ccc(Cl)cc2)c1	45.1	-13.3	8.8	6.7	2.2	85.3*	-1.1	2.8
